Data on five compounds can be found in ChEMBL document CHEMBL1138650, “Inactivation of human S-adenosylhomocysteine hydrolase by covalent labeling of cysteine 195 with thionucleoside derivatives” (Bioorg Med Chem Lett, 2004).

Assay [1] deals with T1, Adenosylhomocysteinase (Homo sapiens, UniProt P23526). The assay can be described thus: Binding affinity for human placental S-adenosyl-homocysteine hydrolase. Summed up: (§1)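 Recombinant human placental enzyme, purified to homogeneity, at 2 µM, preincubated at 37°C with inhibitor at various concentrations and times in 20 mM potassium phosphate pH 7.5, 1 mM EDTA. Ki and kinact come from a double reciprocal plot of pseudo-first-order inactivation rate versus 1/[I].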
Target sequence in this assay (P23526 whole entry): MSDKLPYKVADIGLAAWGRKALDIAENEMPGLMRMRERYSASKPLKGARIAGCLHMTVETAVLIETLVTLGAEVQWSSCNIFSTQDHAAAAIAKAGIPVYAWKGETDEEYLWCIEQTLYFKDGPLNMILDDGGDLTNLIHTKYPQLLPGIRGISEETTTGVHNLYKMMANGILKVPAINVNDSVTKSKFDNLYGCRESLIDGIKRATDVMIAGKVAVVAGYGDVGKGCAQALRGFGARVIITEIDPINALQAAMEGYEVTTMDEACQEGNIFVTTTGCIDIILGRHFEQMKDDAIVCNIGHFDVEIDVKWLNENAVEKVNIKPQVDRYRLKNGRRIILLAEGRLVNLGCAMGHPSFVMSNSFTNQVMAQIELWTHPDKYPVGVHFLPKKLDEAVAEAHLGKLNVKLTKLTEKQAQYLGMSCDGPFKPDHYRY

Assay [2] concerns the target T1, Adenosylhomocysteinase. The assay can be described thus: Inactivation rate constant for human placental S-adenosyl-homocysteine hydrolase. Summed up: as §1
Target sequence in this assay (P23526 2-432 limits assumed): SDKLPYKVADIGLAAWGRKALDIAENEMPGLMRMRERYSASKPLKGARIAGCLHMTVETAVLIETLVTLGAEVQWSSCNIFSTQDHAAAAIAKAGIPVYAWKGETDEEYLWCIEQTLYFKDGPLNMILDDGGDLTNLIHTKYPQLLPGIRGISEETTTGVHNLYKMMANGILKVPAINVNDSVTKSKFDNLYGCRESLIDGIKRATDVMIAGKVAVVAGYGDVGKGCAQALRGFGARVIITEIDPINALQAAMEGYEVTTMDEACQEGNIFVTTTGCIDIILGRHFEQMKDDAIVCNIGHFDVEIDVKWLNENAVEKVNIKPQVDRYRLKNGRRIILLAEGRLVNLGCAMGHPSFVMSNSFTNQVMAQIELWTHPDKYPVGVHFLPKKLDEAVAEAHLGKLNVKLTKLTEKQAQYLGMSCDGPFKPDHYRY

As usually defined, the Ki is the dissociation constant of the complex between target and ligand, obtained from inhibition or displacement. Lower therefore signals higher affinity. In the case of `Nc1ncnc2c1ncn2C1O[C@H]([C@H]2CS2)[C@@H](O)[C@H]1O` (stereo not given in full), the Ki on Adenosylhomocysteinase [1] is 50 µM. This compound gave a Kinact on Adenosylhomocysteinase [2] of 0.03 min⁻¹.

At Adenosylhomocysteinase [1], `Nc1ncnc2c1ncn2C1OC([C@@H]2CS2)[C@@H](O)[C@H]1O` (single isomer, unassigned) had a Ki of 105 µM. The Kinact on Adenosylhomocysteinase [2] is 0.1 min⁻¹.

`CSSC[C@H]1OC(n2cnc3c(N)ncnc32)[C@H](O)[C@@H]1O` (stereo not given in full) returned a Ki at Adenosylhomocysteinase [1] of 19 µM. In addition, the Kinact at Adenosylhomocysteinase [2] stood at 0.05 min⁻¹.

Regarding `Nc1ncnc2c1ncn2C1O[C@H](CS)[C@@H](O)[C@H]1O` (stereo not given in full), at Adenosylhomocysteinase [1], the Ki was found to be 4 µM. Besides, at Adenosylhomocysteinase [2], the Kinact turned out to be 0.04 min⁻¹.

With `Nc1ncnc2c1ncn2C1O[C@@H](CSSC[C@H]2OC(n3cnc4c(N)ncnc43)[C@H](O)[C@@H]2O)[C@H](O)[C@@H]1O` (stereo not given in full), affinity on Adenosylhomocysteinase [1] was put at a Ki of 96 µM. Moreover, the Kinact on Adenosylhomocysteinase [2] was determined as 0.05 min⁻¹.
